Measurements as given in article PMC6240402 (The Journal of allergy and clinical immunology, 2018).
“Also recorded” adds a separate entry of the source.

Experiments:
[1] = target: T1, CCR3 (human blood eosinophils) (Homo sapiens, UniProt P51677); assay: CCR3 surface expression in human blood eosinophils, prolonged exposure; format: cell-based
T1 sequence (P51677 1-355): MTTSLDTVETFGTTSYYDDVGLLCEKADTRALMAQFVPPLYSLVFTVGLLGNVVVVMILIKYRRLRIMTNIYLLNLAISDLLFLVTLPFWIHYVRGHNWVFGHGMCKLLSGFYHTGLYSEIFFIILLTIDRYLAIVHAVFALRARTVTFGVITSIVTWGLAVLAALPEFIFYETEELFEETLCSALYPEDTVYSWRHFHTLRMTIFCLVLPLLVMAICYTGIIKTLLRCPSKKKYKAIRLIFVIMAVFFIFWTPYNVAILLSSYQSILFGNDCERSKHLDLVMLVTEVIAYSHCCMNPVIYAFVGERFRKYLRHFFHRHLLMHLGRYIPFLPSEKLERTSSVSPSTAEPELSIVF
Summary of the method: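 Eosinophils came from blood of mild allergic asthmatic donors, separated on a Ficoll-Paque gradient and then negatively selected. Cells got vehicle or 1 μM inhibitor, with or without CCL11 (12 nM), for 24, 48 or 72 h, refreshed daily with medium plus inhibitor. After blocking with 10% heat-inactivated human AB serum, cells were stained with PE anti-CCR3 (clone 5E8) or isotype control and read by flow cytometry. Surface CCR3 is given as % of vehicle: mean ± SEM, n=3, triplicate.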

CCR3 [2] = target: T2, CCR3 (Homo sapiens, UniProt P51677); assay: CCR3 surface expression/internalization in AML14.3D10-CCR3 cells; format: cell-based
T2 sequence (P51677 1-355): T1 sequence (P51677 1-355)
Summary of the method: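 CCR3-transfected, eosinophil-differentiated AML14.3D10 cells were exposed for 30 min to vehicle, test peptide (0.01–10 μM) or comparator antagonists (1 μM), each with or without CCL11 (12 nM). Longer exposures ran 24–72 h at 1 μM, with daily medium/inhibitor renewal. Cells were blocked with 10% heat-inactivated human AB serum, stained with PE anti-CCR3 (5E8) or isotype, and analysed by flow cytometry. Values are mean ± SEM, n=3, in triplicate.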

[3] = target: T1, CCR3 (human blood eosinophils); assay: Eotaxin-induced chemotaxis of blood eosinophils; format: cell-based; details: CCL11 12 nM, CCL24 20 nM, CCL26 100 nM
Summary of the method: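 Eosinophils were taken from the blood of mild allergic asthmatic subjects, separated over a Ficoll-Paque Plus gradient, then purified by negative selection with an eosinophil isolation kit. The test peptide was given at 0.001–10 μM, with 4 h chemotaxis toward CCL11 (12 nM), CCL24 (20 nM) or CCL26 (100 nM). IC50 and IC90 were derived from the dose-response inhibition curves.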

CCR3 [4] = target: T2, CCR3; assay: 13C HSQC NMR binding to reductively methylated CCR3 positive membranes
Summary of the method: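 13C HSQC spectra recorded on membranes carrying 13C-reductively methylated CCR3 (lysine di-13CH3 label), compared with CCR3-null membranes. Spectra were taken with or without 1 μM CCL11, in the presence or absence of 2 μM test peptide. Binding was judged from spectral comparisons between conditions.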

[5] = target: T3, CCR3 (AML14.3D10-CCR3 cells) (Homo sapiens, UniProt P51677); assay: Eotaxin-induced chemotaxis of AML14.3D10-CCR3 cells; format: cell-based; details: CCL11 12 nM, CCL24 20 nM, CCL26 100 nM
T3 sequence (P51677 1-355): T1 sequence (P51677 1-355)
Summary of the method: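 Eosinophil-differentiated acute myeloid leukaemia line stably transfected to express CCR3. Cells exposed to the test peptide across 0.001–10 μM as a dose-response, then allowed to migrate for 4 h toward CCL11 (12 nM), CCL24 (20 nM) or CCL26 (100 nM). Read-out is inhibition of chemotaxis.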

Solubility observation = format: physicochemical; details: authors' own experience; unsuitable for iv injection
lung eosinophils = details: subcutaneous 100 mg/kg, resuspended with Tween-80; cited from earlier work
CCR3 [6] = target: T2, CCR3; details: SB328437; cited from earlier work
[7] = test system: CCR3 (AML14.3D10-CCR3 cells); format: cell-based
Summary of the method: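 AML14.3D10-CCR3 cells (an eosinophil-differentiated AML line stably expressing CCR3) were held 24, 48 or 72 h with vehicle or test compound at 1 μM. Medium was replaced daily with fresh complete medium containing compound. Cells were then challenged with CCL11 (12 nM). Each time point was compared with the 24 h point; mean ± SEM, n=3 experiments in triplicate.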

sputum eosinophils / AHR = details: clinical trial; cited from earlier work

CCL11: high affinity agonist chemokine of CCR3
CCR3 surface expression, 24h, CCL11 alone ([1]; CCL11 12 nM alone, 24h, % of vehicle): ~ 68% | CCR3 surface expression, 72h, CCL11 alone ([1]; CCL11 12 nM alone, 72h, % of vehicle): ~ 18% | CCR3 internalized from cell surface (CCR3 [2]; AML14.3D10-CCR3, CCL11 30 min, flow cytometry): More than 50% | induction of chemotaxis, blood eosinophils [3]: undergo CCR3-mediated chemotaxis | interference of CCL11 and R321 with each other's binding (CCR3 [4]; 1 μM CCL11 and 2 μM R321): neither CCL11 nor R321 interfere with each other’s binding to the receptor | effect on CCR3 HSQC signals (CCR3 [4]; 1 μM CCL11 or 2 μM R321): specifically reduced the intensity of CCR3 signals | induction of chemotaxis, AML14.3D10-CCR3 [5]: undergo CCR3-mediated chemotaxis

CCL26: high affinity agonist chemokine of CCR3
induction of chemotaxis, blood eosinophils [3]: undergo CCR3-mediated chemotaxis | induction of chemotaxis, AML14.3D10-CCR3 [5]: undergo CCR3-mediated chemotaxis

COC(=O)[C@H](Cc1ccc([N+](=O)[O-])cc1)NC(=O)c1cccc2ccccc12 [SB328437]
CCR3 surface levels, prolonged exposure ([1]; 1 μM, up to 72h): failed to promote CCR3 cell surface accumulation; also recorded: no significant effect on receptor levels | CCR3 internalization (discussion) (CCR3 [2]; effect more pronounced with longer treatment times): partially or completely block CCR3 internalization | solubility (Solubility observation): solubility issues | OVA-induced accumulation of eosinophils in lungs (lung eosinophils): successfully suppress OVA-induced accumulation of eosinophils in the lungs | activity at CCR3 in eosinophils (CCR3 [6]): specific inhibitor of CCR3 in eosinophils | drop in chemotaxis inhibition level over 72h ([7]; AML14.3D10-CCR3, 1 μM, CCL11 12 nM, 72h): 13.7% | CCL11/CCR3-mediated chemotaxis inhibition relative to R321 and UCB35625 ([7]; equimolar concentrations, 1 μM): less effective inhibitor of CCL11/CCR3-mediated chemotaxis

NC(=O)c1ccc(CNC(=O)NC[C@H]2CN(Cc3ccc(Cl)c(Cl)c3)CCO2)cc1 [GW766994]
AHR (sputum eosinophils / AHR): significant inhibition of AHR | sputum eosinophils (sputum eosinophils / AHR): trend towards inhibition of sputum eosinophils

B1: CCL24: high affinity agonist chemokine of CCR3 (protein, UniProt O00175 27-119, looked up)
C-C motif chemokine 24: VVIPSPCCMFFVSKRIPENRVVSYQLSSRSTCLKAGVIFTTKKGQQFCGDPKQEWVQRYMKNLDAKQKKASPRARAVAVKGPVQRYPGNQTTC
induction of chemotaxis, blood eosinophils [3]: undergo CCR3-mediated chemotaxis | induction of chemotaxis, AML14.3D10-CCR3 [5]: undergo CCR3-mediated chemotaxis
